In PubChem BioAssay AID623983 (Vanderbilt High Throughput Screening Facility, 2012):
Calls of active or inactive are those of the source. The rule behind the calls is not given here.

Target: G protein-activated inward rectifier potassium channel 2 (Homo sapiens) + G protein-activated inward rectifier potassium channel 3 (Homo sapiens) (UniProt P48051+Q92806)
Test: activation of GIRK2/3-mediated thallium influx – cell-based, HEK-293 hGIRK2/3, thallium flux, FluoZin-2, concentration-response, dose response (AID 623983)
In short: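 Assay system: HEK-293 cells stably expressing human GIRK2/3 channels. Reagent: thallium stimulus containing EC20 glutamate. Incubation: FluoZin-2 AM loading ~60 min room temperature, compound 4 min pre-thallium. Technique: FluoZin-2 fluorescence thallium flux, sampled at 1 Hz. Control set: 80 mM methyl pentanediol as maximal activation reference, vehicle wells.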

Sequence of G protein-activated inward rectifier potassium channel 2 (Homo sapiens) + G protein-activated inward rectifier potassium channel 3 (Homo sapiens) (P48051 whole entry, looked up): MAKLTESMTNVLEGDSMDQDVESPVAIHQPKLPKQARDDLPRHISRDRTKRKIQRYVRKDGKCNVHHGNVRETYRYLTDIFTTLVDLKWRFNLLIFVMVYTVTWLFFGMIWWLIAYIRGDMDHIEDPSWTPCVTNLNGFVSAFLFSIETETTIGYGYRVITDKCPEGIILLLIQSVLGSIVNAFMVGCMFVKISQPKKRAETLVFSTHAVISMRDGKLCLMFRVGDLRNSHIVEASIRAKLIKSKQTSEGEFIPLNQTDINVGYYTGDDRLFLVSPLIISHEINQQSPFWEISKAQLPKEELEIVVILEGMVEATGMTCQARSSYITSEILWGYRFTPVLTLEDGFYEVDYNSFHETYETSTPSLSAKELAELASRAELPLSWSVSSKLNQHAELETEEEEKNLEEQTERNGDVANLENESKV
Sequence of G protein-activated inward rectifier potassium channel 2 (Homo sapiens) + G protein-activated inward rectifier potassium channel 3 (Homo sapiens) (Q92806 whole entry, looked up): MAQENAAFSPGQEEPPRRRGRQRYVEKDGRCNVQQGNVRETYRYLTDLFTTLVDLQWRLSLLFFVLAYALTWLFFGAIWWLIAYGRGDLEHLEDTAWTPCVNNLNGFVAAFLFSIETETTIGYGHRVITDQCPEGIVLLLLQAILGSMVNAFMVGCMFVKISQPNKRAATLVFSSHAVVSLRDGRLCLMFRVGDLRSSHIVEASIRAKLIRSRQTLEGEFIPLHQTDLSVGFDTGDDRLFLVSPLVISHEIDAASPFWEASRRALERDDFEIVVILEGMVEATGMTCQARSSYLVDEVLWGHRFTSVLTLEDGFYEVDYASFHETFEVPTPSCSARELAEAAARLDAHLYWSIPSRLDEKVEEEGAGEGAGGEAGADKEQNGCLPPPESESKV

`Cc1cc(NC(=O)Nc2ccc(F)c(F)c2)n(-c2ccccc2)n1` was tested, and the outcome was “inactive”.
